Compound activity (PubChem BioAssay)
Hits are enriched below; roughly 3.1% of the tested compounds scored in any of these assays.
KCNQ1 pot: potentiators or activators of human KCNQ1 potassium channel; P51787; CHO-K1 KCNQ1, thallium flux FluxOR fluorescence; active compounds read high; B-score at 10 µM; 0.35% of 310,000 active; AID 2648;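 active = fluorescence ratio B-score, a plate-corrected score, at least three library SD, with initial intensity B-score within 5 SD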
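Medium – assay buffer, equal DMSO in all wells · Material – CHO-K1 cell line with stable KCNQ1 potassium channel expression · Signal – kinetic FluxOR thallium fluorescence, 10-s 1-Hz baseline, 110-s post-stimulus read · Compound – single concentration per compound, DMSO matched to controls · Schedule – 37 °C overnight plating, 90-min dark dye load, 20-min compound pretreatment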
KCNK3 block: human KCNK3 channel inhibition, primary screen; O14649; 0.84% of 340,000 active; CHO-KCNK3 thallium flux, FluxOR fluorescence; active compounds read low; B-score at 10 µM;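 active = B-score under library mean minus 4 SD, starting fluorescence ratio at most library mean plus 5 SD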;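 also: more negative B-score means stronger inhibition of thallium flux through KCNK3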
hERG protect: compounds protecting human hERG from proarrhythmic drug block | CHO-hERG, FluxOR thallium flux, dofetilide IC70 present | 0.51% of 310,000 active | activation (rescue from dofetilide block), less the hit threshold, % at 10 µM;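 active = activation above the mean of controls blocked by dofetilide plus 5 SD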;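 also: thallium influx through hERG after potassium depolarization seen as dye fluorescence rise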
Target sequence (Q12809 whole entry, looked up): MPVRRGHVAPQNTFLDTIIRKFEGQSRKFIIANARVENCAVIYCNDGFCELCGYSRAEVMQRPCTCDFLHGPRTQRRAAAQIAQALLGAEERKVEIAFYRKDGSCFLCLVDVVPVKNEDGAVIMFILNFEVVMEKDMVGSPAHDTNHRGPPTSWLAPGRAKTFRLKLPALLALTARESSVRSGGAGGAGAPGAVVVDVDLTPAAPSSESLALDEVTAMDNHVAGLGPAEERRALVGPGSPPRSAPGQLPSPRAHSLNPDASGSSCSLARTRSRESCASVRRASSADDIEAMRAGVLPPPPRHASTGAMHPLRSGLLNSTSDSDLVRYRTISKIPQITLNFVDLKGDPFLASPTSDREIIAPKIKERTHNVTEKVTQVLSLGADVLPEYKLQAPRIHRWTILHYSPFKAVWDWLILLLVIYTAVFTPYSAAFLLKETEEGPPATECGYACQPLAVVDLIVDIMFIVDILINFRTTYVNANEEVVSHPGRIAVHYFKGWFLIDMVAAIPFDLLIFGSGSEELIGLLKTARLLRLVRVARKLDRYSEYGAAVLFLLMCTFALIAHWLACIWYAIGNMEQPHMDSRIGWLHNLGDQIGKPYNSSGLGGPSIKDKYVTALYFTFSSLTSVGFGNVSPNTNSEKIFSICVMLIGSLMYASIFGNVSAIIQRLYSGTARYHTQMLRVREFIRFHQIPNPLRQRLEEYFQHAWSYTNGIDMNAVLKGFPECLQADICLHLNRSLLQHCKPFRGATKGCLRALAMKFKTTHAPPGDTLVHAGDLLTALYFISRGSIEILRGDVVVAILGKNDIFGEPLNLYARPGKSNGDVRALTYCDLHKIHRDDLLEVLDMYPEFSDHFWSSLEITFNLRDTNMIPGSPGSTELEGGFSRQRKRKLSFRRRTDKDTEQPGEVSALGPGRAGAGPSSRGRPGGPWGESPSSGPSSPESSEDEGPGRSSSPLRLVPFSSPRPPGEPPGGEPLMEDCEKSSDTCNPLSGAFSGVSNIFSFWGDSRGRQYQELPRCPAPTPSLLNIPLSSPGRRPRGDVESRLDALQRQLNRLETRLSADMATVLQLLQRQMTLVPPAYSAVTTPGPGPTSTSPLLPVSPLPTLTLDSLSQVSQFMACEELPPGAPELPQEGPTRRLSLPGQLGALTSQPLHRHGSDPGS
KCNQ1 inh: blocks the human KCNQ1 potassium channel. CHO-K1 KCNQ1, FluxOR thallium flux fluorescence; active compounds read high. B-score at 10 µM. 1.3% of 310,000 active;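 active = compounds whose thallium flux B-score, printed positive for inhibition, exceeds three library SD while starting fluorescence stays within three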;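 also: channel opened by potassium depolarization with thallium stimulus after 20 min compound exposure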
KCNK9 inh: inhibitors of human KCNK9 two-pore domain potassium channel. Q9NPC2. HEK293 KCNK9, FluxOR thallium flux fluorescence; active compounds read low. B-score at 10 µM. 1.2% of 310,000 active. AID 488922;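 active = ratio B-score over 3 SD below the library mean, with starting fluorescence within 5 SD of its mean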;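 also: negative B-score means less thallium flux so channel inhibition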
KCNK9 block conf: human KCNK9 inhibitor confirmation. 43% of 4,900 active. shares compounds with KCNK9 inh. AID 492992. inhibition, % at 10 µM. HEK293 KCNK9 cells, FluxOR thallium flux fluorescence;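 active = thallium signal inhibited by more than 5 SD of the compound-free buffer control wells, on both duplicate plates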;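 also: 0% = assay buffer control wells without compound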
Kir21 sel: mouse Kir2.1 off-target activity of KCNK9 modulators; shares compounds with KCNK9 inh; Kir2.1 cells, FluxOR thallium flux fluorescence; inhibition, % at 10 µM; 4% of 4,900 active; AID 492993;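 active = thallium signal drop more than 5 SD beyond the mean of the no-compound control wells, seen in both duplicate plates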;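 also: signal is fluorescence rise after thallium addition divided by baseline fluorescence; plate controls were assay buffer only for no effect and full block by chlorpromazine control for full effect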
HEK293 Tl ctr: second check of KCNK9 modulator effects in non-induced HEK293 cells; shares compounds with KCNK9 inh; FluxOR thallium flux; inhibition, % at 10 µM; 40% of 4,900 active;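 active = thallium signal drop beyond 5 SD of the untreated control mean, on both duplicate plates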;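 also: plate controls were buffer only IC0 wells for no effect and SID17386958 at its maximal inhibitory level for full effect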
Starred values were filed as active, the others as inactive; i = inactive; . = not tested or not shown.

SMILES | KCNQ1 pot | KCNK3 block | hERG protect | KCNQ1 inh | KCNK9 inh | KCNK9 block conf | Kir21 sel | HEK293 Tl ctr
Cc1cc(C(C)(C)C)cc(C)c1Cn1c2[n+](c3ccc(C(F)(F)F)cc31)CCCCC2 | i | i | -26 | 6* | -11* | 71%* | i | i
CCOC(=O)c1c(NC(=O)CSc2nnc(C)c(=O)[nH]2)sc(C)c1-c1ccc(C)cc1 | i | i | -15 | i | i | i | i | i
COc1ccc(S(=O)(=O)N2CCCC(N(C)CCc3ccccc3)C2)cc1OC (centres undefined) | i | i | -3 | i | i | . | . | .
CCOc1cc(/C=N/O)ccc1OS(=O)(=O)c1ccc(C)cc1 | i | i | -5 | i | i | . | . | .
O=c1[nH]cnc2c1c(-c1ccccc1)cn2-c1cccc(Cl)c1 | i | i | -4 | i | -13* | 52%* | i | i
CCc1c(C)c(C#N)c2nc3ccccc3n2c1NCc1ccccn1 | i | i | -17 | i | i | . | . | .
COc1ccc(C(=O)O/N=C2\C(=O)N(C)c3ccccc32)cc1 | i | i | -12 | i | i | . | . | .
Cc1[nH]c(=O)[nH]c(=O)c1S(=O)(=O)Nc1cccc([N+](=O)[O-])c1C | i | i | 0 | i | i | . | . | .
CC(C)Cn1c(N)c(C(=O)COC(=O)c2cc(S(=O)(=O)N3CCOCC3)ccc2Br)c(=O)n(C)c1=O | . | i | . | . | . | . | . | .
CC1(C)C2(C#N)C(=O)NC(=O)C12C#N (centres undefined) | . | i | . | . | . | . | . | .
Cc1ccc(F)c([C@H]2[C@H]3C=CC[C@@H](C)[C@@H]3C(=O)N2Cc2ccccc2)c1 | i | i | -26 | i | -8.6* | 52%* | i | 60%*
O=C(NCc1ccco1)c1ccc2c(c1)N(Cc1ccccc1)C(=O)CS2 | i | i | -14 | i | i | i | i | i
Cn1c(CC(=O)Nc2ccccc2)c(Sc2ccccc2)c2ccccc21 | i | i | -10 | i | i | i | i | i
CCOC(=O)c1c(NC(=O)CSc2nnc(C)c(=O)[nH]2)sc2c1CCCC2 | i | i | -8 | i | i | . | . | .
COc1ccc(C(=O)NC(C(=O)N2CCN(c3ccccc3O)CC2)C(C)C)cc1 (centres undefined) | i | i | -7 | i | i | . | . | .
CCc1ccc(-c2csc(NC(=O)C3=NN(c4ccccc4)C(=O)CC3)n2)cc1 | i | i | -16 | i | i | i | i | i
Cc1cccc2nc(-c3ccccc3)nc(N[C@@H](CO)c3ccccc3)c12 | i | i | -12 | i | -8.3* | 50%* | i | 44%*
O=C(NCc1cccnc1)Nc1ccc(F)cc1F | i | i | -13 | i | i | . | . | .
CCOC(=O)c1ccc([N+](=O)[O-])c(CS(=O)(=O)c2ccc(Cl)cc2)c1 | i | i | -11 | i | i | . | . | .
CN(C)CC/C=C1\c2cc(Cl)ccc2Sc2cc(F)c(F)cc21 | i | i | -19 | i | i | i | 34%* | i
CCN(C(=O)COC(=O)c1ccc(Cl)cc1N)C1CCCCC1 | i | i | -13 | i | i | i | i | i
COC(=O)C(C)N(C(=O)c1cccc2ccccc12)c1c(C)cccc1C (centres undefined) | i | i | -9 | i | -12* | 52%* | i | 32%*
Cc1cc(C)c(C#N)c(SCC(=O)c2cc(C)n(CCc3ccccc3)c2C)n1 | i | i | -10 | i | -8.2* | 32%* | i | 34%*
CN(C)CC/C=C1\c2ccccc2Sc2ccc(Cl)cc21 | i | i | -14 | i | i | i | 59%* | i
Cc1cc(C)n2nc(C(=O)Nc3cccc(S(=O)(=O)N(C)c4ccccc4)c3)nc2n1 | i | i | -13 | i | i | . | . | .
SMILES | KCNQ1 pot | KCNK3 block | hERG protect | KCNQ1 inh | KCNK9 inh | KCNK9 block conf | Kir21 sel | HEK293 Tl ctr
CCN1/C(=C/C=C/c2sc3ccccc3[n+]2CC)Sc2ccccc21 | i | -13* | -21 | i | -24* | i | i | i
O=C(NCCc1csc(-c2cccnc2)n1)c1ccc(Br)o1 | i | i | -12 | i | i | . | . | .
N#C/C(=C\c1ccc(-c2ccc([N+](=O)[O-])cc2)o1)C(=O)Nc1nc(-c2cccs2)cs1 | i | i | -10 | i | i | . | . | .
COC(=O)c1ccccc1NC(=O)C1CCN(C(=O)c2ccc(OC)cc2)CC1 | i | i | -7 | i | i | i | i | i
Cc1ccc(-n2c(-c3ccco3)n[nH]c2=S)cc1 | i | i | -7 | i | i | . | . | .
CC1=NNC(=O)/C1=C\c1cn(-c2ccccc2)nc1-c1ccccc1 | i | i | -20 | i | i | i | i | i
O=C(c1ccc2c3c(cccc13)CC2)C1CCCN(Cc2cccnc2)C1 (centres undefined) | i | i | -13 | i | i | i | i | i
Cc1ccc(OCCCOc2cccc3cccnc23)cc1C | i | i | -9 | i | i | i | i | i
Cc1cc(C(=O)Cn2nc(C(=O)O)c3ccccc3c2=O)c(C)n1-c1cccc(C(F)(F)F)c1 | i | i | -8 | i | i | i | i | i
COc1cccc(N(CC(=O)NC2CC3CCC2C3)S(=O)(=O)c2ccccc2)c1 (centres undefined) | i | i | -8 | i | i | . | . | .
O=C(Nc1ccccc1Cl)C(Cl)C(=O)c1ccccc1 (centres undefined) | . | i | . | . | . | . | . | .
COc1ccccc1N1CCN(C(=O)CN2C(=O)c3cccc4cccc(c34)C2=O)CC1 | i | i | -10 | i | i | . | . | .
CC(C)(C)c1ccc(C(=O)NCC2CCCN2S(=O)(=O)c2ccccc2)cc1 (centres undefined) | i | i | -14 | i | i | i | i | i
CC1(C)CC2(CCO1)OC(=O)CC2C(=O)Nc1cccc2ccccc12 (centres undefined) | i | i | -9 | i | i | . | . | .
CC1C(=O)Nc2ccc(S(=O)(=O)N3CCCCCC3)cc21 (centres undefined) | . | i | . | . | . | . | . | .
COc1ccc(-c2nc(CN3CCN(Cc4ccccc4)CC3)c(C)o2)cc1 | i | i | -6 | i | i | . | . | .
Cc1sc2nc(C3CC3)nc(SCC(=O)N3c4ccccc4CC3C)c2c1C (centres undefined) | i | i | -16 | i | i | i | i | i
Cc1nc(-c2ccccc2)cc(-c2ccccc2)n1 | i | i | -9 | i | i | . | . | .
